ChEMBL document CHEMBL1127017

Columns and labels:
[1] = target: T1, Progesterone receptor (Rattus norvegicus) (UniProt Q63449); assay: Relative binding affinity for progesterone receptor in a competitive radiometric binding assay relative to the affinity of R5020 as tracer
T1 sequence (whole entry): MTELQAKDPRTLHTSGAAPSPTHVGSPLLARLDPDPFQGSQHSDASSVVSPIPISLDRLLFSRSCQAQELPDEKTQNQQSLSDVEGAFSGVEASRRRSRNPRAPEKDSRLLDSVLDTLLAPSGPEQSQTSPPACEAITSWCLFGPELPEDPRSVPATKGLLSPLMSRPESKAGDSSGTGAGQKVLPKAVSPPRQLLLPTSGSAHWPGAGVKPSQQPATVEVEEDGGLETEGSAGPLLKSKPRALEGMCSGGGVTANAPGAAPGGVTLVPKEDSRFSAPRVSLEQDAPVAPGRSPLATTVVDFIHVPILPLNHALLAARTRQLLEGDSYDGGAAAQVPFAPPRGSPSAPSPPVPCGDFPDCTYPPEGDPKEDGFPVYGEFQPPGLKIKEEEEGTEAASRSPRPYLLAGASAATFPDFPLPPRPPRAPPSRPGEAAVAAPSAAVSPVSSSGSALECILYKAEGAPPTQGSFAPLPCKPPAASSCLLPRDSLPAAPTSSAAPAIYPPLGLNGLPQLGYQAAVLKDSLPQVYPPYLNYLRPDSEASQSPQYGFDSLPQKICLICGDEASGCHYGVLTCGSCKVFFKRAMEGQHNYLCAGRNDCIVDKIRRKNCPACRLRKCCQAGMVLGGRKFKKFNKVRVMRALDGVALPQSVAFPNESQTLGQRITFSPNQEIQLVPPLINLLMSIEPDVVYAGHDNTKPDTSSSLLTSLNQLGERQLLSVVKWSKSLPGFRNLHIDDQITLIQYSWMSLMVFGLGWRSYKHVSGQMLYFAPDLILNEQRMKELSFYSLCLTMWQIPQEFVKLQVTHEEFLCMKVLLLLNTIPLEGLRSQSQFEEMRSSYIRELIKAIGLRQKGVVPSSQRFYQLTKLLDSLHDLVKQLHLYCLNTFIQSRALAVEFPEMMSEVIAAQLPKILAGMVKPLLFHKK
Procedure, shortened: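 The R5020 standard is defined as 100%, and binding of other ligands is expressed as a percentage relative to it.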

[2] = target: T2, Mineralocorticoid receptor (Rattus norvegicus) (UniProt P22199); assay: Relative binding affinity for the rat kidney mineralocorticoid receptor (MR) relative to the affinity of aldosterone as tracer
T2 sequence (whole entry): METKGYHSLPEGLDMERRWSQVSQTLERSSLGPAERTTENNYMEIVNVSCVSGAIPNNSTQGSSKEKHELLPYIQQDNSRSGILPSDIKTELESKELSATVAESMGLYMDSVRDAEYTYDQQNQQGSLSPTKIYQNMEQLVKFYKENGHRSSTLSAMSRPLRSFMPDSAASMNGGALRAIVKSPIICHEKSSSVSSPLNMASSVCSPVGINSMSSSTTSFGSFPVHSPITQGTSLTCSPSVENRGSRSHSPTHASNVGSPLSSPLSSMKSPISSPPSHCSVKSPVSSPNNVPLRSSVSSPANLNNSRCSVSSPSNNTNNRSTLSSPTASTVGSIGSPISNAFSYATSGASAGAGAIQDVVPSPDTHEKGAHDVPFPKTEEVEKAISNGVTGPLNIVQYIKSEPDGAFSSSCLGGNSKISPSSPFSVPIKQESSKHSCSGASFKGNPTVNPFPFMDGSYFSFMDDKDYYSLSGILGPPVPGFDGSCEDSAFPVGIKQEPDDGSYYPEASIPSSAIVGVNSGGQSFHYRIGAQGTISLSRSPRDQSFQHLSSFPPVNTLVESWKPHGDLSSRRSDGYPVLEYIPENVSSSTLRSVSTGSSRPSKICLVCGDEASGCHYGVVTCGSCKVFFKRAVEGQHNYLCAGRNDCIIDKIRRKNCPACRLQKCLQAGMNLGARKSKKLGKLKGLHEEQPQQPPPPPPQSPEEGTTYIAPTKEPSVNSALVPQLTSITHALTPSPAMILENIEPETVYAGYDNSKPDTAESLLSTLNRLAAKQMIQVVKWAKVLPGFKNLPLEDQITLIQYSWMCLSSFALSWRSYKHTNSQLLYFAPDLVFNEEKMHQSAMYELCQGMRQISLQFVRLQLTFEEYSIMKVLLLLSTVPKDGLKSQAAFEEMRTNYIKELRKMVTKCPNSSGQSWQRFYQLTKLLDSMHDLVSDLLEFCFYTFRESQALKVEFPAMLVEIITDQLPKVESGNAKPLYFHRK

| Compound | relative binding affinity (RBA) [1] | relative binding affinity (RBA) [2] |
| --- | --- | --- |
| CC(=O)[C@@]12OC(C)(c3ccc(N=C=S)cc3)O[C@@H]1CC1C3CCC4=CC(=O)CC[C@]4(C)C3CC[C@@]12C (some centres undefined) | 1.3 | 0.09 |
| CC(=O)[C@@]12OC(C)(c3c(F)c(F)c(N=[N+]=[N-])c(F)c3F)O[C@@H]1CC1C3CCC4=CC(=O)CC[C@]4(C)C3CC[C@@]12C (some centres undefined) | 14 | 0.95 |
| CC(=O)[C@@]12OC(C)(c3ccco3)OC1CC1C3CCC4=CC(=O)CC[C@]4(C)C3CC[C@@]12C (some centres undefined) | 5.5 |  |
| CC(=O)[C@@]12OC(C)(c3ccccc3)O[C@@H]1C[C@H]1[C@@H]3CCC4=CC(=O)CC[C@]4(C)[C@H]3CC[C@@]12C (stereo in doubt; 16) | 16 | 1.6 |
| CC(=O)[C@@]12OC(C)(c3ccc(C(=O)c4ccccc4)cc3)O[C@@H]1CC1C3CCC4=CC(=O)CC[C@]4(C)C3CC[C@@]12C (some centres undefined) | 6.6 | < 0.003 |
| CC(=O)[C@@]12OC(C)(c3ccc(N=[N+]=[N-])cc3)O[C@@H]1CC1C3CCC4=CC(=O)CC[C@]4(C)C3CC[C@@]12C (stereo in doubt; 6) | 15 | 0.13 |
| CC(=O)[C@@]12OC(C)(c3c(F)c(F)c(F)c(F)c3F)O[C@@H]1CC1C3CCC4=CC(=O)CC[C@]4(C)C3CC[C@@]12C (some centres undefined) | 20 | 0.65 |
| CC(=O)[C@@]12OC(C)(C)O[C@@H]1C[C@H]1[C@@H]3CCC4=CC(=O)CC[C@]4(C)[C@H]3CC[C@@]12C | 2 |  |
| CC(=O)[C@@]12OC(C)(c3ccc(F)cc3)O[C@@H]1CC1C3CCC4=CC(=O)CC[C@]4(C)C3CC[C@@]12C (stereo in doubt; 10) | 53 | 6 |
| CC(=O)[C@H]1CC[C@H]2[C@@H]3CCC4=CC(=O)CC[C@]4(C)[C@H]3CC[C@]12C | 13 |  |
| CC(=O)[C@@]12OC(C)(c3ccc(F)cc3)O[C@@H]1CC1C3CCC4=CC(=O)CC[C@]4(C)C3CC[C@@]12C (stereo in doubt; 11) | 0.56 |  |
| CC(=O)[C@@]12OC(C)(c3ccc(I)cc3)O[C@@H]1CC1C3CCC4=CC(=O)CC[C@]4(C)C3CC[C@@]12C (some centres undefined) | 25 | 0.13 |
| CC(=O)[C@@]12OC(C)(c3ccccc3)O[C@@H]1C[C@H]1[C@@H]3CCC4=CC(=O)CC[C@]4(C)[C@H]3CC[C@@]12C (stereo in doubt; 17) | 1.2 |  |
| CC(=O)[C@@]12OC(C)(c3ccc(N=[N+]=[N-])c(I)c3)O[C@@H]1CC1C3CCC4=CC(=O)CC[C@]4(C)C3CC[C@@]12C (some centres undefined) | 2.9 |  |
| CC(=O)[C@@]12OC(C)(c3ccc(N)cc3)O[C@@H]1CC1C3CCC4=CC(=O)CC[C@]4(C)C3CC[C@@]12C (some centres undefined) | 0.01 |  |
| CC(=O)[C@@]12OC(C)(c3ccc(N=[N+]=[N-])cc3)O[C@@H]1CC1C3CCC4=CC(=O)CC[C@]4(C)C3CC[C@@]12C (stereo in doubt; 7) | 0.18 |  |
